From ChEMBL document CHEMBL4622866, “Synthesis, biochemical evaluation, and molecular modeling of organophosphate-coumarin hybrids as potent and selective butyrylcholinesterase inhibitors” (Bioorg Med Chem Lett, 2020)
The source made the active and inactive calls. The rule behind the calls is not given here.

Columns and labels:
[1] = molecular target: Cholinesterase (Equus caballus) (UniProt P81908); assay: Inhibition of equine BChE at 34 uM using butyrylthiocholine as substrate measured after 15 sec by Ellman's method relative to control
Sequence of Cholinesterase (Equus caballus) (P81908 whole entry): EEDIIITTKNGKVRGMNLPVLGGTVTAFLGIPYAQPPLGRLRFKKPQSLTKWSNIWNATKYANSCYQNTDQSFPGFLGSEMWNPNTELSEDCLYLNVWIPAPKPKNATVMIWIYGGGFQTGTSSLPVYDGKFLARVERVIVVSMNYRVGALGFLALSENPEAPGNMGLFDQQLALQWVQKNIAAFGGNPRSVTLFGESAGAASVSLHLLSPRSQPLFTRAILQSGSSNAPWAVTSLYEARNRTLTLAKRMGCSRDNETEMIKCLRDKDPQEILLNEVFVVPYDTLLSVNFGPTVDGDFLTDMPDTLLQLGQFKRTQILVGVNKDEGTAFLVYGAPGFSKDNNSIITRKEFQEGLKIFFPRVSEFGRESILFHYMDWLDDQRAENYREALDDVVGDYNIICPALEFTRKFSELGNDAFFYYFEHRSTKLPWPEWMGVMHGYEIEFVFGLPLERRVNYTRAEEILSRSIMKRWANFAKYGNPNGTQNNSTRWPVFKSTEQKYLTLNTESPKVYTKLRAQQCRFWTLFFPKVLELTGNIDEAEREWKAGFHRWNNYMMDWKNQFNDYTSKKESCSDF
How it was run: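 Single-concentration Ellman screen (120 μL scale) at 34 μM inhibitor with 2% MeOH (v/v) vehicle. Activity read after 15 s of enzyme exposure, in triplicate, reported as mean. Expressed relative to a vehicle-only control reaction.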

Cholinesterase = Cholinesterase (Equus caballus, UniProt P81908); assay: Inhibition of equine BChE using butyrylthiocholine as substrate measured after 15 sec by Ellman's method
Sequence of Cholinesterase (P81908 whole entry): as above
How it was run: (§1)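 Ellman assay scaled to 120 μL reactions, with no enzyme–inhibitor pre-incubation. Activity read after 15 s of enzyme exposure. Inhibitor stocks were made in methanol and diluted into buffer; some values were determined in 2% DMSO. IC50 values are reported as mean with standard deviation.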

Acetylcholinesterase [2] = molecular target: T1, Acetylcholinesterase (Electrophorus electricus, UniProt O42275); assay: Inhibition of electric eel AChE using acetylthiocholine as substrate measured after 15 sec by Ellman's method; how it was run: as §1
T1 sequence (O42275 whole entry): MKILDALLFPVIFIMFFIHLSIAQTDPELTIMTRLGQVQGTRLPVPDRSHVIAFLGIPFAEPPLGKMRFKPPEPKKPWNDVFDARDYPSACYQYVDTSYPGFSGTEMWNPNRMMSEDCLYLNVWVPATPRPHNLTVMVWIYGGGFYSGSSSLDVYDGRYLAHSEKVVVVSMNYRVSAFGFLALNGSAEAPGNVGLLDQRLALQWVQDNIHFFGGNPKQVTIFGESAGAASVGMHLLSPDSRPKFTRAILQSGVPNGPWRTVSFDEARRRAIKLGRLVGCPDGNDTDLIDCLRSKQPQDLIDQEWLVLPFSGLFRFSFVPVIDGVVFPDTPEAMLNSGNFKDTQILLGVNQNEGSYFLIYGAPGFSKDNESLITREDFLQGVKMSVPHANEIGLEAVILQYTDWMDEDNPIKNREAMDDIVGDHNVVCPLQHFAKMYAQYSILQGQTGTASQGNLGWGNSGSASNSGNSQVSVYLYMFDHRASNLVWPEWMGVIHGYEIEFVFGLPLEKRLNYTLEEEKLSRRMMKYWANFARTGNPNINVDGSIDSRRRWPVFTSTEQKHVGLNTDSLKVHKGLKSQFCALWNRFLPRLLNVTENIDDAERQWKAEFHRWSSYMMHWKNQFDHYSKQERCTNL

[3] = Selectivity index, ratio of IC50 for electric eel AChE using acetylthiocholine as substrate measured after 15 sec by Ellman's method to IC50 for equine BChE using butyrylthiocholine as substrate measured after 15 sec by Ellman's method
[4] = molecular target: Cholinesterase (Equus caballus) (UniProt P81908); assay: Time dependent inhibition of equine BChE
[5] = molecular target: Cholinesterase (Equus caballus) (UniProt P81908); assay: Binding affinity to equine BChE assessed as observed rate constant
Acetylcholinesterase [6] = molecular target: T1, Acetylcholinesterase; assay: Time dependent inhibition of electric eel AChE

SMILES | IC50 (Cholinesterase) [µM] | other results
CC(=O)CC(c1ccccc1)c1c(O)c2ccccc2oc1=O (stereo unspecified) |  | inhibition [1]: 10%
O=c1oc2ccccc2cc1Cc1ccc(O)cc1 | 51.2 | 
CCOP(=O)(OCC)Oc1ccc(Cc2cc3ccccc3oc2=O)cc1 | 30.2 | IC50 (Acetylcholinesterase [2]): 30.2 µM; Ratio IC50 [3]: 3; inhibition [4]: Active
O=c1oc2cccc(O)c2cc1Cc1ccc(O)cc1 | 32 | 
CCOP(=S)(OCC)Oc1c(C(CC(C)=O)c2ccccc2)c(=O)oc2ccccc12 (racemic) | > 100 | K [5]: 8400 M⁻¹ s⁻¹
O=c1oc2cccc(O)c2cc1Cc1ccccc1 | > 700 | 
CCOP(=S)(OCC)Oc1ccc(Cc2cc3ccccc3oc2=O)cc1 | 53 | 
CCOP(=O)(OCC)Oc1c(C(CC(C)=O)c2ccccc2)c(=O)oc2ccccc12 (racemic) | 11.2 | TDI [4]: Active; TDI (Acetylcholinesterase [6]): Not Active; K [5]: 142000 M⁻¹ s⁻¹
CCOP(=O)(OCC)Oc1cccc2ccccc12 | 54 | 
CCCCOP(=O)(OCCCC)Oc1c(C(CC(C)=O)c2ccccc2)c(=O)oc2ccccc12 (racemic) | 1.52 | TDI [4]: Active; TDI (Acetylcholinesterase [6]): Not Active
CCOP(=O)(OCC)Oc1cccc2oc(=O)c(Cc3ccccc3)cc12 | 0.363 | 
CCS(=O)(=O)Oc1cccc2ccccc12 | 71.5 | 
